The list is not random: actives were taken first. Their share in the collection is about 3.1%.
CHO parental Ca: counter-screen for OX1R antagonists: effect in parental CHO cells; parental CHO-K1, ATP-induced calcium, Fluo-8 fluorescence; inhibition, % at 5.6 µM; actives 0.63% (n = 330,000);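 active means inhibition above that plate's mean sample inhibition plus 3 SD, cut at about 26% in these data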
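Assay system – parental CHO cells · Reagent – ATP stimulus · Detection – intracellular calcium via Fluo-8 no-wash fluorescent dye · Evaluation – percent inhibition of ATP-evoked calcium rise, normalized to controls · Controls – ATP wells versus no-ATP DMSO wells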
OX1R antag-1: antagonists of human orexin 1 receptor; O43613; CHO/OX1R cells, Fluo-8 calcium fluorescence, orexin A; inhibition, % at 5 µM; actives 0.43% (n = 330,000);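 active means inhibition above its plate's threshold, mean inhibition of all tested compounds on the plate plus 3 SD, cut at about 37% in these data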
GalR3 antagonist: antagonists of human GalR3; actives 0.44% (n = 360,000); O60755; AID 651719; inhibition, % at 3 µM; HEK293 GalR3-CNG cAMP membrane potential fluorescence; galR3 body fused to GalR1 C-terminus;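 active means inhibition above the screen-wide average plus 3 SD, cut at about 13% in these data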;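 further: forskolin and galanin both at EC90 stimulate the cells; cAMP rise reported by CNG channel membrane potential dye signal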
OX1R antag-2: OX1R (human) antagonism; O43613; AID 485270; actives 1.8% (n = 330,000); inhibition, % at 6.6 µM; OX1R-expressing cells, FRET antagonist read-out; in the data active means inhibition mostly above about 38%, no sharp cut-off; inactive means mostly below about 40%
GPR7 antag: human neuropeptides B/W receptor 1 antagonism; AID 1861; actives 1.1% (n = 290,000); inhibition, % at 4.4 µM; GPR7-expressing cells, fluorescence antagonist assay; P48145; in the data active means inhibition above about 16%, passing the limit was not always enough;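 further: cells stimulated with the agonist NPW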
Target sequence (P48145 whole entry, looked up): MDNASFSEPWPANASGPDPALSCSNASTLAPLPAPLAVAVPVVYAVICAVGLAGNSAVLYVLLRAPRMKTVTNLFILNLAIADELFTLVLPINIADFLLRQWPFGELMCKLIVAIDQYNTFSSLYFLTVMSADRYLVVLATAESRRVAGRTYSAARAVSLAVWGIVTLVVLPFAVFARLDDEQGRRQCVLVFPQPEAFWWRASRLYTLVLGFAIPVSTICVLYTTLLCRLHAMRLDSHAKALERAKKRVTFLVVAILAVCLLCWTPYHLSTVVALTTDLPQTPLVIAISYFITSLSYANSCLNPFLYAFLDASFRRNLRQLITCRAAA
A number is an active result; n = inactive; x = not tested or not shown.

SMILES | CHO parental Ca | OX1R antag-1 | GalR3 antagonist | OX1R antag-2 | GPR7 antag
CNc1ccc2c3c(cccc13)C(=O)N(C)C2=O | 79 | 88 | n | n | n
COc1ccc(N=Cc2ccccc2O)cc1 | x | x | n | x | x
COc1ccccc1/C=C/C(=O)OCC(=O)N1CCc2ccccc21 | n | n | n | 31.7 | x
O=C(NCC(=O)N1CCCC1)NN=Cc1ccccc1O | x | x | n | x | x
CC(c1nc2ccccc2[nH]1)N(C(=O)C1=NNC(=O)CC1)c1ccccc1 (centres undefined) | x | x | n | x | x
COc1ccc(C(=O)Oc2cc3c4c(c2)C(C)=CC(C)(C)N4C(=O)C3=O)cc1OC | n | n | n | n | n
Cc1cccc(NC(=O)C2CCCN2S(=O)(=O)c2ccc(Cl)cc2)n1 (centres undefined) | n | n | n | 76 | n
COC(=O)c1c(NC(=O)C2c3ccccc3Oc3ccccc32)sc(C)c1C | n | n | n | n | n
COc1ccc(Cn2c(=N)c(C(=O)NCC3CCCO3)cc3c(=O)n4ccccc4nc32)cc1 (centres undefined) | n | n | n | 61 | n
CCCCOCC1CN(CCCC)S(=O)(=O)c2c(cccc2Sc2ccc(OC)c(OC)c2)O1 (centres undefined) | x | x | n | x | x
CCC1CCCCN1C(=O)c1noc(C(C)C)c1[N+](=O)[O-] (centres undefined) | n | n | n | n | 19
N#CC1=C(N)Nc2ncnn2C1c1ccc([N+](=O)[O-])cc1 (centres undefined) | n | n | n | 69 | n
COc1ccc(N=Nc2nc(-c3ccccc3)c(-c3ccccc3)[nH]2)cc1 | n | n | n | n | n
Cc1[nH]c2ccccc2c1SCCNC(=O)c1ccc(Br)o1 | n | n | n | 66.0 | n
COc1ccc(CCNCCC(c2ccccc2)c2ccccc2)cc1OC | x | x | n | x | x
CC(C)C[C@H](NC(=O)c1cccs1)C(=O)N1CCC[C@H]1C(=O)NCc1ccccc1 | x | x | n | x | x
COC(=O)CC#C[C@H](C)[C@@H](NS(C)(=O)=O)C1CCCCC1 | x | x | n | x | x
COc1ccc(-c2ccc3c(n2)CCCN3S(=O)(=O)c2cccs2)cc1 | x | x | n | x | x
COCCCNC(=O)/C(C#N)=C1\N=C(NC(=O)c2cccs2)c2ccccc21 | n | n | n | 47.3 | n
COc1ccc(-n2c(C)nc3c(cnn3-c3ccc(Cl)cc3)c2=O)cc1 | 40 | n | n | n | n
COc1c(-c2ccc([N+](=O)[O-])cc2[N+](=O)[O-])c(=O)n(C)c(=O)n1C | n | n | n | 51 | n
N=c1c(C(=O)NCC2CCCO2)cc2c(=O)n3ccccc3nc2n1Cc1ccccc1 (centres undefined) | n | n | n | 51.5 | n
CC(=O)Nc1cccc(NC(=O)c2cccc3cccnc23)c1 | n | n | n | 71 | n
Nc1c(-c2ccccc2)nc(Cl)nc1-c1ccccc1 | n | n | n | n | n
Cn1c(=O)c2c(nc(NCc3ccc4c(c3)OCO4)n2Cc2ccc(F)cc2)n(C)c1=O | 22 | n | n | n | n
SMILES | CHO parental Ca | OX1R antag-1 | GalR3 antagonist | OX1R antag-2 | GPR7 antag
CC(NCC(=O)Nc1ccccc1C(=O)NC1CC1)c1cccs1 (centres undefined) | n | n | n | n | x
Cc1ccc2[nH]c(=O)c(CN(Cc3cccnc3)Cc3nnnn3CC3CCCO3)cc2c1 (centres undefined) | n | n | n | n | n
CCOc1ccccc1C(=O)Nc1cccc2ccccc12 | n | n | n | 53 | n
COc1ccc(C2NCCc3c2[nH]c2ccccc32)cc1COc1ccc(F)cc1 (centres undefined) | 31.9 | n | n | n | 46.4
COc1ccc(-c2cc(C)no2)cc1S(=O)(=O)N1CCN(c2cccc(C)c2)C(C)C1 (centres undefined) | n | n | n | n | n
COc1ccccc1NC(=O)c1ccccc1-c1nc(-c2ccccc2OC)no1 | n | n | n | 55 | n
Cc1ccc(CNC(=O)C2(C)CCN2C(=O)Cc2ccc(-c3ccccc3)cc2)cc1 (centres undefined) | x | x | n | x | x
CSc1ccc(-c2cc(=O)c3ccccc3o2)cc1 | n | n | n | 68 | n
CN(CC(=O)Nc1cccc(F)c1)C(=O)c1ccccc1Sc1ccccc1C#N | n | n | n | 32.8 | x
CCN(CC)S(=O)(=O)c1cccc(NC(=O)CCSc2ccc(Cl)cc2)c1 | 48 | n | n | n | n
N#C/C(=C/c1ccc(-c2cc([N+](=O)[O-])ccc2Cl)o1)C(N)=O | n | n | n | 53.6 | n
O=C(O)c1ccc(NC(=S)NCc2ccccc2)cc1 | n | n | n | n | n
